Source: ChEMBL document CHEMBL1140995, “Synthesis and biological evaluation of aminomethylphenol derivatives as inhibitors of the murine GABA transporters mGAT1-mGAT4” (Eur J Med Chem, 2008)

Key:
[1] = target: T1, GABA transporter 4 (Mus musculus, UniProt P31650); assay: Inhibition of [3H]GABA uptake at mouse GAT4 expressed in HEK cells; format: cell-based, HEK293
T1 sequence (P31650 whole entry): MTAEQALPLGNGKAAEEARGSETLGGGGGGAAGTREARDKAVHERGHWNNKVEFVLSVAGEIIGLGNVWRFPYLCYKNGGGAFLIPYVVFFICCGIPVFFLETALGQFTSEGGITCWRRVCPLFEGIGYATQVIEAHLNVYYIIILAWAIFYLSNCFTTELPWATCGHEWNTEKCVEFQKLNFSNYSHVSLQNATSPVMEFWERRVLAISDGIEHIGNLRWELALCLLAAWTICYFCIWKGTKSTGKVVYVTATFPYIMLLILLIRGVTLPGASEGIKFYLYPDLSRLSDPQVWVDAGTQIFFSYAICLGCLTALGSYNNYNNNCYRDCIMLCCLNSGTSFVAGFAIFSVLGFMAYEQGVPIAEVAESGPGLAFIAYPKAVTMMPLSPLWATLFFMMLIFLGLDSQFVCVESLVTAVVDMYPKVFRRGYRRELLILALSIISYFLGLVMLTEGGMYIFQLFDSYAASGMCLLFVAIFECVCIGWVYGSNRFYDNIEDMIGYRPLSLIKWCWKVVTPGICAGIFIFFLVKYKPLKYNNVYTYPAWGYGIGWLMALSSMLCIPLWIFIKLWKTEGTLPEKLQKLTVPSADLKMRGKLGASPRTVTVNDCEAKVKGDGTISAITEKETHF

[2] = target: T2, GABA transporter 2 (Mus musculus, UniProt P31651); assay: Inhibition of [3H]GABA uptake at mouse GAT2 expressed in HEK cells; format: cell-based, HEK293
T2 sequence (P31651 whole entry): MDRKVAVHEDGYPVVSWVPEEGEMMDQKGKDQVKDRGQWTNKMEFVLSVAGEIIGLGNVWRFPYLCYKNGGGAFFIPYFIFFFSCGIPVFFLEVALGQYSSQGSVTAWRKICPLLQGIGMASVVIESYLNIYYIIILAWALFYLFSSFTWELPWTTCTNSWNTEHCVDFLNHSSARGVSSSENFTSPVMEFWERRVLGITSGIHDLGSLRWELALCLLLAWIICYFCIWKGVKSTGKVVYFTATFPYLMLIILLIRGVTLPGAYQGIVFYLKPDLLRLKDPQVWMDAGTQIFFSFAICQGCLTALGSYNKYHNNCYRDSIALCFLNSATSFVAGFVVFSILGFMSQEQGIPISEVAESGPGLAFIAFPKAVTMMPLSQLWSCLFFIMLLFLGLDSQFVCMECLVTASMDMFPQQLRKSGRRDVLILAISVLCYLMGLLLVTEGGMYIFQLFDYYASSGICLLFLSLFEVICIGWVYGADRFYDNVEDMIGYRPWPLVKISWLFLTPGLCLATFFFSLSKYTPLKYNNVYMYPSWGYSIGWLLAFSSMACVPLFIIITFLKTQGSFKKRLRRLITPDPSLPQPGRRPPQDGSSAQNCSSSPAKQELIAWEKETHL
Summary of the method: (§1)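 Stable mGAT2-HEK cells were trypsinized, PBS-washed, and suspended in Krebs-Tris pH 7.2 at about 200,000 cells/well. Cells were preincubated 25 min at 37 °C with compound (1% DMSO), then exposed to 20 nM [³H]GABA plus 20 nM unlabeled GABA for 10 min.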

[3] = target: T3, GABA transporter 3 (Mus musculus, UniProt P31649); assay: Inhibition of [3H]GABA uptake at mouse GAT3 expressed in HEK cells; format: cell-based, HEK293
T3 sequence (P31649 whole entry): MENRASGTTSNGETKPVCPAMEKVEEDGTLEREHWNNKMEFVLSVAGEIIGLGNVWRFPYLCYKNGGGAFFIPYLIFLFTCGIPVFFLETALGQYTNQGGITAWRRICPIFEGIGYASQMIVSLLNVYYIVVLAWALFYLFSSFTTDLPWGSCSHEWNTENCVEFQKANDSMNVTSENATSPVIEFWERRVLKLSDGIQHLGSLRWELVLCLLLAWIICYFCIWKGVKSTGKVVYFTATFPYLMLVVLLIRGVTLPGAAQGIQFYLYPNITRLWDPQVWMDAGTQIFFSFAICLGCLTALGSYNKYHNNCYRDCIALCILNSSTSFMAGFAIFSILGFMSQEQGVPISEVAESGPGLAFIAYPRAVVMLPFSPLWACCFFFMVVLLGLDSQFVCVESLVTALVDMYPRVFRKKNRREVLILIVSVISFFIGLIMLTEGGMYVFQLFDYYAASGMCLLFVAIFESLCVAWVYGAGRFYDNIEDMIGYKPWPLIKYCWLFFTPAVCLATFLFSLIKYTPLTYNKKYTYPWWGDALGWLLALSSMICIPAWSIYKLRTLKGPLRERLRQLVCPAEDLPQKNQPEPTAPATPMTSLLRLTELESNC

[4] = target: Sodium- and chloride-dependent GABA transporter 1 (Mus musculus, UniProt P31648); assay: Inhibition of [3H]GABA uptake at mouse GAT1 expressed in HEK cells; format: cell-based, HEK293
[5] = target: T4, GABA transporter 4 (Mus musculus) (UniProt P31650); assay: Inhibition of [3H]GABA uptake at mouse GAT4 expressed in HEK cells assessed as remaining [3H]GABA uptake at 100 uM relative to control; format: cell-based; details: HEK293
T4 sequence (whole entry): T1 sequence (P31650 whole entry)
Summary of the method: (§2)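 Stably transfected HEK cells were trypsinized, washed in PBS, and resuspended in Krebs-Tris buffer pH 7.2 at about 100,000 cells/well. They were pre-equilibrated 25 min at 37 °C with compound in 1% DMSO, then given 8 nM [³H]GABA plus 32 nM unlabeled GABA for 4 min.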

[6] = target: T5, GABA transporter 3 (Mus musculus) (UniProt P31649); assay: Inhibition of [3H]GABA uptake at mouse GAT3 expressed in HEK cells assessed as remaining [3H]GABA uptake at 100 uM relative to control; format: cell-based; details: HEK293; summary of the method: as §2
T5 sequence (whole entry): T3 sequence (P31649 whole entry)

[7] = target: Sodium- and chloride-dependent GABA transporter 1 (Mus musculus) (UniProt P31648); assay: Inhibition of [3H]GABA uptake at mouse GAT1 expressed in HEK cells assessed as remaining [3H]GABA uptake at 100 uM relative to control; format: cell-based; details: HEK293; summary of the method: as §2
[8] = target: T6, GABA transporter 2 (Mus musculus) (UniProt P31651); assay: Inhibition of [3H]GABA uptake at mouse GAT2 expressed in HEK cells assessed as remaining [3H]GABA uptake at 100 uM relative to control; format: cell-based; details: HEK293; summary of the method: as §1
T6 sequence (whole entry): T2 sequence (P31651 whole entry)

In the case of `Oc1cccc(CNCCC(c2ccccc2)c2ccccc2)c1`, the IC50 [1] is reported as 50.1 µM, the IC50 [2] is reported as 47.9 µM and the IC50 ([3]; read-out: pIC50 (converted)) is reported as 38 µM. It also gave an IC50 [4] of 87.1 µM.
In the case of `COc1ccc(C(OCCNCc2cc(F)c(O)c(F)c2)(c2ccc(OC)cc2)c2ccc(OC)cc2)cc1`, the Activity [5] is reported as 67%, the Activity [6] is reported as 51% and the Activity [7] is reported as 59%. For the same molecule, the Activity [8] was 64%.
Work on `O=C(O)C1CCCN(CCC=C(c2ccccc2)c2ccccc2)C1` (configuration not stated) yielded an IC50 [1] of 275 µM, an IC50 [2] of 372 µM and an IC50 ([3]; read-out: pIC50 (converted)) of 195 µM. It also gave an IC50 [4] of 0.692 µM.
`COc1ccc(C(OCCNCc2cccc(O)c2)(c2ccc(OC)cc2)c2ccc(OC)cc2)cc1` gave an IC50 [1] of 7.76 µM, an IC50 [2] of 12.9 µM and an IC50 ([3]; read-out: pIC50 (converted)) of 9.55 µM. For the same molecule, the IC50 [4] was 43.7 µM.
`COc1ccc(C(OCCNCc2ccc(OC)c(O)c2)(c2ccc(OC)cc2)c2ccc(OC)cc2)cc1` was tested, and the IC50 [1] was 14.5 µM, the IC50 [2] was 20.9 µM and the IC50 ([3]; read-out: pIC50 (converted)) was 8.91 µM. The IC50 [4] was 25.7 µM.
With `CCCCCCCCCCCCNCc1cccc(O)c1` the IC50 [1] was 25.1 µM, the IC50 [2] was 15.1 µM and the IC50 ([3]; read-out: pIC50 (converted)) was 5.62 µM. For the same molecule, the IC50 [4] was 20.9 µM.
Molecule `O=C(O)C1=CCCN(CCON=C(c2ccccc2)c2ccccc2)C1` has an IC50 [1] of 851 µM, an IC50 [2] of 631 µM and an IC50 ([3]; read-out: pIC50 (converted)) of 240 µM. For the same molecule, the IC50 [4] was 0.148 µM.
Work on `Oc1cccc(CNCCC=C(c2ccccc2)c2ccccc2)c1` yielded an IC50 [1] of 20.9 µM, an IC50 [2] of 17.8 µM and an IC50 ([3]; read-out: pIC50 (converted)) of 7.94 µM. It also gave an IC50 [4] of 28.8 µM.
`COc1ccc(C(OCCNCc2c(F)cc(F)c(O)c2F)(c2ccc(OC)cc2)c2ccc(OC)cc2)cc1` was tested, and the Activity [5] was 64%, the Activity [6] was 56% and the Activity [7] was 87%. For the same molecule, the Activity [8] was 89%.
With `Oc1ccccc1CNCCC=C(c1ccccc1)c1ccccc1` the IC50 [1] was 14.8 µM, the IC50 [2] was 14.5 µM and the IC50 ([3]; read-out: pIC50 (converted)) was 7.76 µM. For the same molecule, the IC50 [4] was 33.1 µM.
Molecule `CCCCCCCCCCCCNCc1ccc(OC)c(O)c1` has an IC50 [1] of 8.71 µM, an IC50 [2] of 12.6 µM and an IC50 ([3]; read-out: pIC50 (converted)) of 2.69 µM. The IC50 [4] was 12.3 µM.
`Oc1ccccc1CNCCC(c1ccccc1)c1ccccc1` gave an IC50 [1] of 25.1 µM, an IC50 [2] of 18.2 µM and an IC50 ([3]; read-out: pIC50 (converted)) of 24.5 µM. It also gave an IC50 [4] of 52.5 µM.
Molecule `COc1ccc(CNCCC=C(c2ccccc2)c2ccccc2)cc1O` has an IC50 [1] of 22.9 µM, an IC50 [2] of 19.5 µM and an IC50 ([3]; read-out: pIC50 (converted)) of 12 µM. The IC50 [4] was 18.6 µM.
For `O=C(O)C1=CCCNC1` [GUVACINE], the IC50 [1] was 25.7 µM, the IC50 [2] was 490 µM and the IC50 ([3]; read-out: pIC50 (converted)) was 25.7 µM. It also gave an IC50 [4] of 13.5 µM.
Work on `COc1ccc(C(OCCN2CCC[C@H](C(=O)O)C2)(c2ccc(OC)cc2)c2ccc(OC)cc2)cc1` yielded an Activity [8] of 56%.
With `Oc1c(F)cc(CNCCC=C(c2ccccc2)c2ccccc2)cc1F` the Activity [5] was 76%, the Activity [6] was 66% and the Activity [7] was 70%. For the same molecule, the Activity [8] was 82%.
Molecule `COc1ccc(C(OCCNCc2ccccc2O)(c2ccc(OC)cc2)c2ccc(OC)cc2)cc1` has an IC50 [1] of 16.2 µM, an IC50 [2] of 11.7 µM and an IC50 ([3]; read-out: pIC50 (converted)) of 8.32 µM. The IC50 [4] was 26.9 µM.
Work on `CCCCCCCCCCCCNCc1ccccc1O` yielded an IC50 [1] of 63.1 µM, an IC50 [2] of 28.8 µM and an IC50 ([3]; read-out: pIC50 (converted)) of 18.6 µM. It also gave an IC50 [4] of 58.9 µM.
Molecule `COc1ccc(C(OCCNCc2ccc(F)c(O)c2F)(c2ccc(OC)cc2)c2ccc(OC)cc2)cc1` has an IC50 ([3]; read-out: IC50) of 10.2 µM, an Activity [5] of 82% and an IC50 [4] of 85.1 µM. For the same molecule, the Activity [8] was 54%.
With `Cc1ccsc1C(=CCCN1CCC[C@@H](C(=O)O)C1)c1sccc1C` [TIAGABINE] the Activity [5] was 73%, the Activity [6] was 64% and the IC50 [4] was 0.132 µM. It also gave an Activity [8] of 52%.
